The nature of the data set: Toxicity liver stage against HepG2, at 10uM. It is filed as cell-based. Set-up: test concentration 10 uM, cell line HepG2-A16-CD81EGFP. The following applies: human, HepG2-A16-CD81EGFP cells; read-out: INHIBITION
The method, boiled down:
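Uninfected HepG2-A16-CD81EGFP cells, 3 × 10^3 per well, 1536-well, plated on prespotted compound at 10 μM final, parasite-free screening media added to match infected plates; puromycin 10 μM positive, DMSO 0.5% negative; run in parallel with 48 h PbLuc assay at 37 °C, 5% CO2; viability by CellTiter-Glo luminescence, normalized to controls.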
Take `Cc1cnn(CCNCc2c(C)nn(Cc3ccccc3)c2C)c1`: the cytotoxicity at 10 µM was -3.46%.
`CC(C)[C@]1(O)CN(C(=O)CNC(N)=O)C[C@H]1C`: the cytotoxicity at 10 µM stood at 5.69%.
The figure for `CCCC(=O)NC(C(=O)OC)c1cc(F)ccc1F` (stereo not given) is 8.55%; for `Cc1noc(C)c1-c1n[nH]c2c1CN(S(=O)(=O)c1ccsc1)CC2` it is 5.6%; for `O=C(c1ccc2c(c1)COC2)N1CCN(CC2CC2)CC1` it is -7.18%.
In the case of `CC(NC(=O)N1CCC2(C1)OCCO2)c1cccc(Cl)c1` (stereo not given), the cytotoxicity at 10 µM is -6.88%.
Consider `CNC(=O)Cc1ccc(NC(=O)NCc2ncc(C)s2)cc1`, for which the cytotoxicity at 10 µM was found to be 7.34%.
`CC(C)N1CCN(C(=O)c2ccccc2NCc2cccnc2)CC1`: the cytotoxicity at 10 µM is -19.4%.
As to `Cc1noc(C)c1CN(C)Cn1c(=O)n(C)c2ccccc21`, the cytotoxicity at 10 µM amounted to 5.25%.
With `N#Cc1cccc(N2CCCC3(CN(C(=O)NC4CC4)CCO3)C2)c1` (stereo not given), the cytotoxicity at 10 µM was 12.1%.
Regarding `Cc1cccc(OCC(O)CN2CCC(c3ccn[nH]3)CC2)c1` (stereo not given), the cytotoxicity at 10 µM was -3.6%.
For `c1ccc(CCCN2CCCC(Nc3cnc4ccccc4n3)C2)cc1` (stereo not given), the cytotoxicity at 10 µM was 1.34%.
As to `COCCCNC1CCCN(c2ccc(C)nn2)C1` (stereo not given), the cytotoxicity at 10 µM was -9.9%.
Consider `Cc1cc(C)n(NC(=O)c2ccccc2C)c(=O)c1`, for which the cytotoxicity at 10 µM is -5.05%.
With `Cc1nc(Nc2ncccn2)cc(C2CCCN2C2CCOCC2)n1` (stereo not given), the cytotoxicity at 10 µM is -4.45%.
Then `CC(C)NC(=O)CN(C)CC(=O)Nc1ccnn1C(C)C1CC1` (stereo not given), with -6%.
As for `Cc1ccc([C@@H]2CN(C(=O)c3cc[nH]c3)C[C@H]2NC(=O)C2CC2)cc1`, the cytotoxicity at 10 µM is -7.59%.
In the case of `Cc1cc(C)n(-c2cncc(NCCNC(=O)c3cccnc3)n2)n1`, the cytotoxicity at 10 µM was determined as 7.45%.
For the compound `CCc1nn(-c2cc(Oc3cc(C)ccc3C)ncn2)c(N)c1C#N`, the cytotoxicity at 10 µM was 12.9%.
With `CCC(=O)N1CCC(Cc2ccccc2-c2ccncc2)(C(=O)NC)C1` (stereo not given), the cytotoxicity at 10 µM was -16%.
In the case of `CC(C)c1nc(CN(C)C2CCN(CC(F)(F)F)C2)no1` (stereo not given), the cytotoxicity at 10 µM is -15.8%.
As for `O=C(c1ccccc1C(F)(F)F)N1C[C@@H](CN2CCOCC2)[C@@H](CO)C1`, the cytotoxicity at 10 µM was -3.7%.
`COCCN(Cc1sccc1C)C(=O)COc1cccnc1`: the cytotoxicity at 10 µM was -138%.
The figure for `Cn1ccc(C(=O)N2CCN(c3ncccn3)CC2)cc1=O` is -11.6%; for `CN(Cc1ccc(F)cc1)CC1(O)CCN(C(=O)c2cccs2)C1` (stereo not given) it is -12.6%.
With `Cc1cc(CN2CCN(C(=O)CCc3ccco3)CC2)on1`, the cytotoxicity at 10 µM was -2.6%.
Then `O=C(CCc1ccccc1)N1CCCCC1Cn1cccn1` (stereo not given), with 3.78%; and `CCOCCCNc1nc2c(s1)c(C)nn2C`, with 1.54%; and `O=C(c1cn2cc(Cl)cnc2n1)N1CCOCC(O)(CN2CCCC2)C1` (stereo not given), with -8.42%.
With `CSc1cc2c(cc1NC(=O)N(C)Cc1cnn(C)c1)OCCO2`, the cytotoxicity at 10 µM is 5.25%.
As for `NCc1n[nH]c(-c2ccc(F)cc2)n1`, the cytotoxicity at 10 µM is 0.186%.
Then `Cc1cc(-c2cnc(NC3CC3)nc2-c2ccco2)on1`, with -23.2%; and `Cc1cc(C(=O)NCCc2nc3c(s2)CCCC3)n(C)n1`, with 20.5%; and `COCCc1noc(CNCC2CCCN2c2cccnn2)n1` (stereo not given), with 4.33%.
In the case of `CC1CCCN1Cc1ccccc1-c1nc(C(C)(C)C)cc(=O)[nH]1` (stereo not given), the cytotoxicity at 10 µM amounted to 11.4%.
Turning to `COc1cccc2c1OCC(C(=O)NC1CCN(S(C)(=O)=O)CC1)C2` (stereo not given), the cytotoxicity at 10 µM is -10.7%.
`COC(C)(CNS(=O)(=O)c1cnn(C)c1)c1ccccc1F` (stereo not given): the cytotoxicity at 10 µM was -4.8%.
Turning to `CCc1nccc(CN2CCC(CNC(=O)Nc3ccccc3)C2)n1` (stereo not given), the cytotoxicity at 10 µM is 9.99%.
The figure for `CCOC(=O)NC(CNC(=O)c1cn(C)cn1)CC(C)C` (stereo not given) is -5.35%; for `CC(=O)N1CCN(Cc2cccs2)CC2(CC(=O)N(C)C2)C1` (stereo not given) it is 1.7%.

Values taken from ChEMBL document CHEMBL4513216, “Probing the Open Global Health Chemical Diversity Library for Multistage-Active Starting Points for Next-Generation Antimalarials” (ACS Infect Dis, 2020).
